Screening data: PubChem, Broad Institute
The list is not random: actives were taken first. Their share in the collection is about 2.5%.
N-glyco inh: blocks N-linked glycosylation in D54 reporter cells. reporter increase, % at 12.5 µM. AID 588692. hit rate 0.23% among 360,000. D54 ERlucT glycosylation luciferase reporter, 24 h; percent of 100 nM tunicamycin response;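 active means mean luciferase reporter signal, scaled so untreated is 0 and the glycosylation-blocking control 100, at or above a set limit in every replicate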;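 further: luciferase carries N-glycosylation sites so blocking glycosylation raises the light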
MLL AF4-AF9 inh: blocks AF4 peptide binding to human AF9. P42568. AlphaScreen, biotin-AF4 peptide binding to FLAG-AF9. inhibition, % at 10 µM. hit rate 0.47% among 350,000. AID 651704;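 active means every replicate reaching a set inhibition limit, whatever the replicate mean, cut at about 25% in these data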
Target sequence (P42568 whole entry, looked up): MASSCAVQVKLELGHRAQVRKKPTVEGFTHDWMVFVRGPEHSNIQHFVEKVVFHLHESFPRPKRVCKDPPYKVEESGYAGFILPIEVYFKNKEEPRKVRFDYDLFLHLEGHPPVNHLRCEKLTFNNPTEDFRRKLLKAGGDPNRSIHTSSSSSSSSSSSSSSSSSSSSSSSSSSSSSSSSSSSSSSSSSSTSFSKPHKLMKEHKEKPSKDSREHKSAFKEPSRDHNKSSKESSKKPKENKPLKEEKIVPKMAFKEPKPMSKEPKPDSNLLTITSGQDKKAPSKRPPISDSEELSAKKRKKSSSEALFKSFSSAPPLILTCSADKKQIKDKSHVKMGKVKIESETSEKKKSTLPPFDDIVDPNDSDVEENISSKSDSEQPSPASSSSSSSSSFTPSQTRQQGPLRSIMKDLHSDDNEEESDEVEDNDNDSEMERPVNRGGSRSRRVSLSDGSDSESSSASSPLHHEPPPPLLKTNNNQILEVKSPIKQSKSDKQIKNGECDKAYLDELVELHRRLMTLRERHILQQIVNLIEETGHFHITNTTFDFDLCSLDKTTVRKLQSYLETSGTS
PAX8 inh HTS: PAX8 transcriptional activity inhibition; RMG-I TPO-luciferase reporter, SteadyGlo, 24 h; inhibition, % at 12.6 µM; hit rate 1.2% among 360,000;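 active means mean replicate inhibition at least 60% with every replicate also reaching 60%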;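 further: luciferase light reporting Pax8 driven TPO promoter activity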
Env fusion inh: inhibitors of HIV Env-mediated cell fusion | AID 651610 | HeLa-JRFL Env/CEM21 cell fusion, luciferase | inhibition, % at 12.3 µM | hit rate 1.1% among 360,000;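 active means mean replicate inhibition score of at least 50 and every replicate individually at or above 50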
EWS-Fli block: EWS/Fli transcriptional activity inhibition | inhibition, % at 12.6 µM | A673 NR0B1-luciferase reporter, viability-normalised | hit rate 0.67% among 350,000;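 active means mean inhibition of at least 50% after viability correction, with every replicate also passing that limit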;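 further: firefly luciferase signal divided by Alamar Blue viability fluorescence both relative to DMSO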
FN deposition inh: fibronectin deposition inhibition. AH1F fibroblasts, Alexa488-fibronectin deposition fluorescence, overnight. AID 743247. inhibition, % at 12.6 µM. hit rate 0.086% among 350,000;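 active means mean inhibition across replicates of 30% or more, regardless of how many single replicates reach that level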
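Material: AH1F fibroblast monolayer depositing Alexa488-labelled fibronectin into matrix / Amount: 10000 AH1F cells per well / Signal: fluorescence 485/525 nm / Medium: DMEM, 2% serum / Compound: single dose, pinned / Incubation: 1 h cell adhesion before compound, then overnight fibronectin incubation / Reagent: Alexa488-FN, 24 nM final / Read-out: inhibition of fibronectin deposition signal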
Numbers stand for hits; n = inactive; u = inconclusive; x = not tested or not shown; [ ] = remark or other dose.

SMILES	N-glyco inh	MLL AF4-AF9 inh	PAX8 inh HTS	Env fusion inh	EWS-Fli block	FN deposition inh
O=C(Nc1cccnc1)c1cn(-c2ccccc2)nc1-c1cccs1	n	x	x	n	x	n
CC(C)(C)SC(=O)CC1NS(=O)(=O)OCC1NC(=O)OCC(Cl)(Cl)Cl (stereo not given)	n	x	n	63.2	n	n
Cn1ccc2c(-c3cccnc3)cc3c(c21)C1CCC3O1 (stereo not given)	n	n	n	x	n	n
O=C(N[C@@H]1CC[C@H](CCn2cc(C3CCCC3)nn2)O[C@H]1CO)c1cccnc1	x	n	n	x	x	n
Cc1ccc(S(=O)(=O)N[C@@H]2C=C[C@H](CC(=O)N3CCC(Cc4ccccc4)CC3)O[C@H]2CO)cc1	x	n	n	n	n	x
O=C(CSc1nnc(-c2ccccc2)n1-c1ccccc1)c1ccc[nH]1	n	x	n	n	x	33
Cc1cc(C)cc(N(C(=O)c2cc3ccccc3oc2=O)C2C=CS(=O)(=O)C2)c1 (stereo not given)	n	x	n	n	n	x
COc1cccc(CNc2ccc3c(c2)ncn3C(C)C)c1OC	n	48	n	n	n	n
CCC(=O)N1[C@H](CO)[C@@H](c2ccc(C3=CCCC3)cc2)[C@@H]1CNC(=O)CN(C)C	x	x	n	x	n	n
C[C@H](CO)N1C[C@H](C)[C@H](CN(C)C(=O)c2ccccn2)Oc2ncc(C3=CCCC3)cc2C1=O	x	n	n	n	n	x
COc1ccc(-c2nn(CC(=O)NCCc3ccccc3)c(=S)n2C)cc1	n	x	x	x	x	x
CO[C@H]1CN(C)C(=O)c2ccc(NS(=O)(=O)CC(F)(F)F)cc2OC[C@H](C)N(CC2CCCCC2)C[C@H]1C	x	n	n	x	n	n
CCCCCc1cc(=O)oc2c(C(CCN(CC)CC)c3ccc(N(C)C)cc3)c(OC)cc(OC)c12 (stereo not given)	n	52	u	n	n	n
CCCCCCC[C@@H](C/C=C/CCC(=O)N(C)C/C(=C/Cl)C/C(=C\C(=O)N1CC(OC)=CC1=O)OC)OC	77	n	n	n	n	n
CCOC(=O)C1CCCN(C(=O)c2ccc3c(c2)C(C)(C)CCC3(C)C)CC1 (stereo not given)	n	n	n	60	n	n
O=[N+]([O-])c1cc(S(=O)(=O)C(F)(F)F)ccc1Sc1nc2ccccc2s1	n	x	x	x	x	x
CO[C@H](CN(C)S(=O)(=O)c1ccc(Cl)cc1)[C@H](C)CN([C@H](C)CO)S(=O)(=O)c1cccc(Cl)c1	x	n	n	56[16.7 µM]	n	n
C[C@H](CO)N1C[C@H](C)[C@@H](CN(C)Cc2ccc3c(c2)OCO3)Oc2c(NS(=O)(=O)c3ccc(F)cc3)cccc2C1=O	x	n	n	x	n	x
COc1ccc(Cl)cc1C(=O)NNC(=S)NC(=O)c1cc(-c2ccccc2)nc2ccccc12	n	x	x	73	x	n
Cc1nnc(SCc2ccc(F)cc2)s1	n	x	x	x	x	x
Cc1nc2ncnn2c(N2CCCC(C(=O)Nc3ccc4c(c3)CCC4)C2)c1C (stereo not given)	n	x	x	78	x	n
CCCCCCCCCCn1ccc(=N)cc1	n	x	83	78	58	n
Cc1ccc(S(=O)(=O)N2CCCCC2)cc1NC(=O)Cn1cnnn1	n	n	n	n	n	n
O=C(Nc1cc(S(=O)(=O)N2CCOCC2)ccc1N1CCOCC1)c1ccc([N+](=O)[O-])s1	n	n	n	n	n	n
Cc1ccc(S(=O)(=O)N(C)C[C@H]2OCCCC[C@@H](C)Oc3ccc(NS(=O)(=O)c4ccccc4)cc3C(=O)N([C@@H](C)CO)C[C@H]2C)cc1	x	n	n	n	n	x
SMILES	N-glyco inh	MLL AF4-AF9 inh	PAX8 inh HTS	Env fusion inh	EWS-Fli block	FN deposition inh
CC(=O)C1=C(O)C(=O)N(CCc2ccccc2)C1c1ccccc1[N+](=O)[O-] (stereo not given)	n	n	122	x	n	n
O=C(/C=C/c1ccc2ccccc2n1)N1CCN(S(=O)(=O)c2ccc(F)cc2)CC1	n	n	67.7	n	n	n
O=C([C@@H]1[C@@H](CO)[C@@H]2Cn3c(cccc3=O)[C@@H]2N1CCC(F)(F)F)N1CCCCC1	x	n	x	x	n	x
CN1C(=O)c2cc(NC(=O)c3ccccc3)ccc2OC[C@H]2O[C@H](CC(=O)NCC3CC3)CC[C@@H]21	x	n	n	n	n	x
CO[C@@H]1CN(C)C(=O)c2cc(NS(C)(=O)=O)ccc2OC[C@@H](C)N(Cc2ccccc2)C[C@H]1C	x	n	n	n	n	n
CC(C)NC(=O)N[C@@H]1CC[C@@H](CC(=O)N2CCCCC2)O[C@H]1CO	x	n	n	n	n	n
